We go through 37 compounds from ChEMBL document CHEMBL1128352, “Substituted (1,2-diarylethyl)amide acyl-CoA:cholesterol acyltransferase inhibitors: effect of polar groups on in vitro and in vivo activity” (J Med Chem, 1995).

In experiment [1] the target is T1, Sterol O-acyltransferase 1 (Rattus norvegicus, UniProt O70536).
T1 sequence (O70536 whole entry): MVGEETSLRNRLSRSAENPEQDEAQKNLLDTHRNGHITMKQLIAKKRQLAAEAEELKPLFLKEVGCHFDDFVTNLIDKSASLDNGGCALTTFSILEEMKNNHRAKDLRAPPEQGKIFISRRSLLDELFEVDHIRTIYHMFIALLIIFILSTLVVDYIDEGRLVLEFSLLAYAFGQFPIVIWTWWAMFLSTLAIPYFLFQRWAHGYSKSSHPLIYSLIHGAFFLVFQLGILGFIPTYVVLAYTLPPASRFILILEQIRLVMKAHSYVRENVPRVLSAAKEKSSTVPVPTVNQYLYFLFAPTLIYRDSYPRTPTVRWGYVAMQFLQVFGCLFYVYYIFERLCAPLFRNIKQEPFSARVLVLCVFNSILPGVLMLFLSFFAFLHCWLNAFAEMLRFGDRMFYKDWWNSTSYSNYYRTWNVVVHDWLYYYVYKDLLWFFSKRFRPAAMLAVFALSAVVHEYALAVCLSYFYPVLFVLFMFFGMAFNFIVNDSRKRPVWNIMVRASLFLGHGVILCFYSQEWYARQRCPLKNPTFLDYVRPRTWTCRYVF
Briefly: In vitro inhibition of acyl coenzyme A:cholesterol acyltransferase 1, rat liver microsomal assay. In outline:
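Compound added from DMSO stock and preincubated 15 min at 37 °C. [³H]oleoyl-CoA (10 µM final, 1 µCi) then added for 15 min at 37 °C. Cholesteryl [³H]oleate separated by silica TLC and counted by liquid scintillation.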
For orientation: Liver microsomes are a subcellular fraction often used to study metabolism.

The subject of experiment [2] is Cricetinae gen. sp. Nature of the experiment: In vivo effect on cholesteryl esters level of cholesterol-fed hamsters at a dose of 50 mg/kg per oral. Type of experiment: functional. The method, boiled down:
(§1)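 Male golden Syrian hamsters (100–125 g) were fed a high-cholesterol diet for 7 days. Compound was given by oral gavage in 0.2 mL corn oil/day. Liver lipids were Folch-extracted and hepatic cholesteryl ester measured by HPLC. Results are given as percent change versus cholesterol-fed controls dosed with vehicle alone.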

Experiment [3] deals with Cricetinae gen. sp. Briefly: In vivo effect on serum cholesterol level of cholesterol-fed hamsters at a dose of 50 mg/kg per oral. In kind it is functional.
The subject of experiment [4] is Cricetinae gen. sp. Briefly: In vivo effect on cholesteryl esters in cholesterol-fed hamsters at a dose of 50(mpk). In kind it is functional. The method, boiled down:
as §1

Experiment [5] has as its system Cricetinae gen. sp. Briefly: In vivo effect on serum cholesterol level of cholesterol-fed hamsters at a dose of 50(mpk). In kind it is functional.
The subject of experiment [6] is Cricetinae gen. sp. Briefly: In vivo dose effecting the cholesteryl esters in cholesterol-fed hamsters at a dose of 50(mpk). In kind it is functional.
Experiment [7] concerns the target T2, Sterol O-acyltransferase 1 (Rattus norvegicus) (UniProt O70536).
T2 sequence (whole entry): T1 sequence (O70536 whole entry)
Briefly: In vitro ability of compound to inhibit Acyl coenzyme A:cholesterol acyltransferase 1 using rat liver microsomal assay. To be noted: concentration not given here. The method, boiled down: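 Rat liver microsomes (12.5 µg protein) in 0.1 M potassium phosphate with 2 mM DTT, pH 7.4, and 90 µM fatty-acid-free BSA. Compound added from DMSO stock and preincubated 15 min at 37 °C. [³H]oleoyl-CoA (10 µM final, 1 µCi) then added for 15 min at 37 °C. Cholesteryl [³H]oleate separated by silica TLC and counted by liquid scintillation.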

The subject of experiment [8] is Cricetinae gen. sp. Nature of the experiment: In vivo effect on serum cholesterol level of cholesterol-fed hamsters at a dose of 100(mpk). In kind it is functional.
Experiment [9] concerns Cricetinae gen. sp. Briefly: In vivo effect on cholesteryl esters in cholesterol-fed hamsters at a dose of 100(mpk). In kind it is functional. The method, boiled down: as §1

SMILES strings stand for the structures. pIC50: −log10 of the molar value.

By pIC50 is commonly meant the IC50 on a negative log10 scale, so that one unit is a factor of ten. Read a low pIC50 as a large IC50. For the compound `O=C(NC(Cn1ccnc1)c1ccccc1)C(c1ccccc1)c1ccccc1` (configuration not stated), the pIC50 in experiment [1] is 5.46. In addition, the Change in the experiment on Cricetinae gen. sp. [2] and in the experiment on Cricetinae gen. sp. [3] was 0% in each case.
As for `CS(=O)(=O)Nc1ccc(CC(NC(=O)C(c2ccccc2)c2ccccc2)c2ccccc2)cc1` (configuration not stated), the negative-log IC50 (pIC50) in experiment [1] is 6.44. Also, the Change with Cricetinae gen. sp. [2] was -32%; with Cricetinae gen. sp. [3], -17%.
Taken in the same sequence, the figures for `O=C(NC(Cc1ccccc1)c1cccnc1)C(c1ccccc1)c1ccccc1` (configuration not stated) were 5.40, 0% and -9%.
Broadly, the ED50 is the midpoint of the dose-response relation. A higher ED50 goes with a need for a large dose. With `CCCCCCCCCCC(C)(C)C(=O)Nc1c(OC)cc(OC)cc1OC` [CL-976], the Change in the experiment with Cricetinae gen. sp. [4] is -67%; in the experiment with Cricetinae gen. sp. [5], -10%. The same compound yielded an ED50 in the experiment with Cricetinae gen. sp. [6] of 20 mg/kg.
Take `O=C(NC(Cc1ccc(O)cc1)c1ccccc1)C(c1ccccc1)c1ccccc1` (configuration not stated): the pIC50 in experiment [1] was 6.10. For the same compound, the Change in the experiment with Cricetinae gen. sp. [2] and in the experiment on Cricetinae gen. sp. [3] was 0% in each case.
In the case of `O=C(NC(Cc1ccccc1)c1ccccc1)C(c1ccccc1)c1ccccc1` (configuration not stated), the pIC50 in experiment [1] is 6.34. In addition, the Change with Cricetinae gen. sp. [4] is recorded as -15%; with Cricetinae gen. sp. [5], 0%.
Compound `CCCCCCCn1ccnc1CC(NC(=O)C(c1ccccc1)c1ccccc1)c1ccccc1` (configuration not stated) gave a pIC50 in experiment [1] of 5.30. In addition, the Change in the experiment with Cricetinae gen. sp. [2] and with Cricetinae gen. sp. [3] was 0% in each case.
In the case of `O=C(O)c1ccc(CC(NC(=O)C(c2ccccc2)c2ccccc2)c2ccccc2)cc1` (configuration not stated), the pIC50 in experiment [1] was less than 5.00.
`C[Si](C)(C)CCOCn1ccnc1CC(NC(=O)C(c1ccccc1)c1ccccc1)c1ccccc1` (configuration not stated): the pIC50 in [1] was 5.30. Further, the Change is on record as -24% with Cricetinae gen. sp. [2] and 0% in the experiment with Cricetinae gen. sp. [3].
On to `Nc1ccc(C(Cc2ccccc2)NC(=O)C(c2ccccc2)c2ccccc2)cc1` (configuration not stated), for which, in [1], the negative-log IC50 (pIC50) is 5.55. The Change in the experiment on Cricetinae gen. sp. [2] is -24%; in the experiment with Cricetinae gen. sp. [3] it was 0%.
`COc1ccc(CC(NC(=O)C(c2ccccc2)c2ccccc2)c2ccccc2)cc1` (configuration not stated) showed a pIC50 in experiment [1] of 5.80. For the same compound, the results for the Change in the experiment on Cricetinae gen. sp. [2] and in the experiment on Cricetinae gen. sp. [3] were -65% and -14%, respectively.
`COc1ccc(CC(NC(=O)C(c2ccccc2)c2ccccc2)c2cccc(OC)c2)cc1` (configuration not stated): the negative logarithm of the IC50 (pIC50) in [1] was 5.62. Besides, the Change is on record as 0% in the experiment on Cricetinae gen. sp. [2] and -20% with Cricetinae gen. sp. [3].
On to `O=C(O)c1ccc(C(Cc2ccccc2)NC(=O)C(c2ccccc2)c2ccccc2)cc1` (configuration not stated), for which the pIC50 in experiment [1] was 5.00. Also, the Change in the experiment with Cricetinae gen. sp. [2] and in the experiment on Cricetinae gen. sp. [3] was 0% in each case.
On to `O=C(NC(Cc1ccccc1)c1ncc[nH]1)C(c1ccccc1)c1ccccc1` (configuration not stated), for which, in experiment [1], the pIC50 is less than 5.00.
Turning to `O=C(NC(Cc1ncc[nH]1)c1ccccc1)C(c1ccccc1)c1ccccc1` (configuration not stated), the pIC50 in experiment [1] is less than 5.00.
In [1], `O=C(NC(Cc1ccccc1)c1ccncc1)C(c1ccccc1)c1ccccc1` (configuration not stated) showed a pIC50 of 5.64. In addition, the Change in the experiment with Cricetinae gen. sp. [2] is on record as -29%; in the experiment with Cricetinae gen. sp. [3], -13%.
In turn, `O=C(NC(Cc1ccccc1)c1cc[n+]([O-])cc1)C(c1ccccc1)c1ccccc1` (configuration not stated) showed a negative logarithm of the IC50 (pIC50) in experiment [1] of less than 5.00. The Change was -28% in the experiment with Cricetinae gen. sp. [2] and 0% in the experiment with Cricetinae gen. sp. [3].
As for `C[Si](C)(C)CCOCn1ccnc1C(Cc1ccccc1)NC(=O)C(c1ccccc1)c1ccccc1` (configuration not stated), in [1], the pIC50 was less than 5.00.
One may read the inhibition as the relative decrease from the control value, in per cent. Lower therefore signals a weak effect. `O=C(NC(Cc1ccccc1)c1cccc(O)c1)C(c1ccccc1)c1ccccc1` (configuration not stated) showed an inhibition in experiment [7] of 88%. Moreover, the Change in the experiment with Cricetinae gen. sp. [2] is -19%; with Cricetinae gen. sp. [3], -17%.
`Nc1ccc(CC(NC(=O)C(c2ccccc2)c2ccccc2)c2ccccc2)cc1` (stereo in doubt; (+)-5): in the experiment on Cricetinae gen. sp. [2], the Change is given as 0%.
`CCCCCCCCCC[Si](C)(C)CCC(=O)NC(Cc1ccc(C)cc1)c1ccccc1` (configuration not stated): the pIC50 in experiment [1] was 6.52. For the same compound, the Change is -5% with Cricetinae gen. sp. [8] and 0% in the experiment with Cricetinae gen. sp. [9].
On to `O=C(NC(Cc1ccc(O)cc1)c1ccc(O)cc1)C(c1ccccc1)c1ccccc1` (configuration not stated), for which, in [7], the inhibition was determined as 97%. The Change with Cricetinae gen. sp. [2] is on record as -40%; with Cricetinae gen. sp. [3], -20%.
Turning to `COC(=O)c1ccc(CC(NC(=O)C(c2ccccc2)c2ccccc2)c2ccccc2)cc1` (configuration not stated), the negative-log IC50 (pIC50) in experiment [1] was less than 5.00.
With `O=C(NC(Cc1ccccc1)c1ccc(O)cc1)C(c1ccccc1)c1ccccc1` (configuration not stated), in experiment [1], the pIC50 is 6.00. Besides, the values for the Change in the experiment with Cricetinae gen. sp. [2] and with Cricetinae gen. sp. [3] were -69% and -14%, respectively.
On to `Nc1ccc(CC(NC(=O)C(c2ccccc2)c2ccccc2)c2ccccc2)cc1` (racemic), for which the Change in the experiment on Cricetinae gen. sp. [4] is reported as -60%; with Cricetinae gen. sp. [5], -13%. The compound also had a 50% effective dose (ED50) with Cricetinae gen. sp. [6] of 21 mg/kg.
In [1], `COc1ccc(C(Cc2ccccc2)NC(=O)C(c2ccccc2)c2ccccc2)cc1` (configuration not stated) showed a negative-log IC50 (pIC50) of 5.82. Also, the Change with Cricetinae gen. sp. [2] is given as -69%; in the experiment with Cricetinae gen. sp. [3], -14%.
`CCCCCCCC/C=C\CCCCCCCC(=O)NC(Cc1ccccc1)c1ccccc1` (configuration not stated): the Change in the experiment on Cricetinae gen. sp. [8] is reported as -4%; with Cricetinae gen. sp. [9], -23%.
As to `Nc1ccc(CC(NC(=O)C(c2ccccc2)c2ccccc2)c2ccccc2)cc1` (single isomer, unassigned; (-)), the Change is -81% with Cricetinae gen. sp. [2] and 0% with Cricetinae gen. sp. [3].
On to `COc1ccc(CC(NC(=O)C(c2ccccc2)c2ccccc2)c2ccc(OC)cc2)cc1` (configuration not stated), for which the pIC50 in [1] is less than 5.00. The Change in the experiment with Cricetinae gen. sp. [2] is given as -32%; in the experiment with Cricetinae gen. sp. [3], 0%.
On to `Nc1cccc(CC(NC(=O)C(c2ccccc2)c2ccccc2)c2ccccc2)c1` (configuration not stated), for which the pIC50 in experiment [1] is 5.30. Moreover, the Change in the experiment on Cricetinae gen. sp. [2] is reported as -31%; with Cricetinae gen. sp. [3], -15%.
On to `CCCCCCCC/C=C\CCCCCCC(C)(C)C(=O)NC(Cc1ccc(N)cc1)c1ccccc1` (configuration not stated), for which the negative-log IC50 (pIC50) in experiment [1] was 6.44. For the same compound, the Change with Cricetinae gen. sp. [8] was -24%; in the experiment on Cricetinae gen. sp. [9], -54%.
With `CCCCCCCN(Cc1ccc(CC(C)(C)C)cc1)C(=O)Nc1ccc(F)cc1F` [CL-277082], the results for the Change in the experiment with Cricetinae gen. sp. [4] and in the experiment with Cricetinae gen. sp. [5] were -85% and -29%, respectively. In the experiment with Cricetinae gen. sp. [6], this compound showed a median effective dose (ED50) of 15 mg/kg.
In [1], `COc1cccc(C(Cc2ccccc2)NC(=O)C(c2ccccc2)c2ccccc2)c1` (configuration not stated) had a pIC50 of 5.82. For the same compound, the Change with Cricetinae gen. sp. [2] and with Cricetinae gen. sp. [3] was 0% each time.
For `O=C(NC(Cc1ccncc1)c1ccccc1)C(c1ccccc1)c1ccccc1` (configuration not stated), the pIC50 in [1] was 5.74. Further, the results for the Change in the experiment on Cricetinae gen. sp. [2] and with Cricetinae gen. sp. [3] were -52% and -10%, respectively.
In experiment [1], `COc1ccc(CC(NC(=O)C(c2ccccc2)c2ccccc2)c2ccccc2)cc1OC` (configuration not stated) showed a pIC50 of 6.30. In addition, the Change is given as -26% in the experiment on Cricetinae gen. sp. [2] and -21% with Cricetinae gen. sp. [3].
Compound `COc1ccccc1C(Cc1ccccc1)NC(=O)C(c1ccccc1)c1ccccc1` (configuration not stated) showed a pIC50 in experiment [1] of 5.74. The Change in the experiment with Cricetinae gen. sp. [2] is reported as -51%; in the experiment on Cricetinae gen. sp. [3], 0%.
In experiment [1], `CC(=O)Nc1ccc(CC(NC(=O)C(c2ccccc2)c2ccccc2)c2ccccc2)cc1` (configuration not stated) had a pIC50 of 6.46. Further, the results for the Change with Cricetinae gen. sp. [2] and in the experiment on Cricetinae gen. sp. [3] were 0% and -12%, respectively.
